Test results: ChEMBL document CHEMBL3243919, “11,12-Secoprostaglandins. 3. 8-Alkylthio(sulfinyl and sulfonyl)-12-hydroxyalkanoic acids and related compounds” (J Med Chem, 1977)
The source made the active and inactive calls. The calls are words filed in the database; no cut-off is given here.

Assays:
[1] = species: Mus musculus; experiment: Binding affinity to prostanoid receptor in [8-14C]adenine-treated CD-1 mouse ovary assessed as increase in c-AMP production at 0.01 ug/ml after 30 mins by paper chromatographic analysis in presence of phosphodiesterase inhibitor theophylline relative to control; assay type: tissue-based; settings: Female gonad
Outline: (§1)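 Mouse ovaries, three per incubation (15-25 mg), preincubated 1 h at 37 °C with shaking in aerated Krebs-Ringer phosphate buffer pH 7.2 containing [8-14C]adenine. Theophylline and test compound (in Me2SO) were then added, with a further 30 min at 37 °C. Stopped with trichloroacetic acid, homogenized and centrifuged. [14C]-cAMP isolated, including paper chromatography. Result is fold increase over untreated ovaries.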

[2] = species: Mus musculus; experiment: Binding affinity to prostanoid receptor in [8-14C]adenine-treated CD-1 mouse ovary assessed as increase in c-AMP production at 0.05 ug/ml after 30 mins by paper chromatographic analysis in presence of phosphodiesterase inhibitor theophylline relative to control; assay type: tissue-based; settings: Female gonad; outline: as §1
[3] = species: Homo sapiens; experiment: Binding affinity to prostanoid receptor in [8-14C]adenine-treated human psoriatic skin slices assessed as increase in c-AMP production at 10 ug/ml after 30 mins by paper chromatographic analysis relative to control
Outline: (§2)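 Psoriatic skin biopsied from patients off medication ≥48 h, under sc 1-2% lidocaine, and cut into 10-30 mg slices. Preincubated with [14C]adenine about 60 min at 22 °C, then 45 min at 37 °C, then 30 min at 37 °C with test compound. Stopped with TCA to 2.5%, then pulverized at -70 °C and homogenized. Supernatant [14C]-cAMP expressed as fold over unmedicated slices; average of four experiments.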

[4] = tested on: Lymphocyte; experiment: Inhibition of antigen-induced lymphocyte (unknown origin) transformation at 10 ug/mL relative to control; assay type: functional
[5] = species: Mus musculus; experiment: Binding affinity to prostanoid receptor in [8-14C]adenine-treated CD-1 mouse ovary assessed as increase in c-AMP production at 0.1 ug/ml after 30 mins by paper chromatographic analysis in presence of phosphodiesterase inhibitor theophylline relative to control; assay type: tissue-based; settings: Female gonad; outline: as §1
[6] = species: Mus musculus; experiment: Binding affinity to prostanoid receptor in [8-14C]adenine-treated CD-1 mouse ovary assessed as increase in c-AMP production at 1 ug/ml after 30 mins by paper chromatographic analysis in presence of phosphodiesterase inhibitor theophylline relative to control; assay type: tissue-based; settings: Female gonad; outline: as §1
[7] = species: Mus musculus; experiment: Binding affinity to prostanoid receptor in [8-14C]adenine-treated CD-1 mouse ovary assessed as increase in c-AMP production at 100 ug/ml after 30 mins by paper chromatographic analysis in presence of phosphodiesterase inhibitor theophylline relative to control; assay type: tissue-based; settings: Female gonad; outline: as §1
[8] = species: Mus musculus; experiment: Binding affinity to prostanoid receptor in [8-14C]adenine-treated CD-1 mouse ovary assessed as increase in c-AMP production at 25 ug/ml after 30 mins by paper chromatographic analysis in presence of phosphodiesterase inhibitor theophylline relative to control; assay type: tissue-based; settings: Female gonad; outline: as §1
[9] = species: Mus musculus; experiment: Binding affinity to prostanoid receptor in [8-14C]adenine-treated CD-1 mouse ovary assessed as increase in c-AMP production at 50 ug/ml after 30 mins by paper chromatographic analysis in presence of phosphodiesterase inhibitor theophylline relative to control; assay type: tissue-based; settings: Female gonad; outline: as §1
[10] = species: Mus musculus; experiment: Binding affinity to prostanoid receptor in [8-14C]adenine-treated CD-1 mouse ovary assessed as increase in c-AMP production at 10 ug/ml after 30 mins by paper chromatographic analysis in presence of phosphodiesterase inhibitor theophylline relative to control; assay type: tissue-based; settings: Female gonad; outline: as §1
[11] = species: Rattus norvegicus; experiment: Binding affinity to prostanoid receptor in rat lipocytes assessed as compound equivalent to cold PGE1 in displacing [3H]-PGE1 from receptor after 60 mins; assay type: cell-based
Outline: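 Test compound incubated with 0.4 ng [3H]-PGE1 and 125 µg rat lipocyte binding preparation for 60 min at 37 °C. Bound [3H]-PGE1 then measured. Three test concentrations, run in duplicate.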

[12] = species: Mus musculus; experiment: Binding affinity to prostanoid receptor in [8-14C]adenine-treated CD-1 mouse ovary assessed as increase in c-AMP production at 200 ug/ml after 30 mins by paper chromatographic analysis in presence of phosphodiesterase inhibitor theophylline relative to control; assay type: tissue-based; settings: Female gonad; outline: as §1
[13] = target: T1, 15-hydroxyprostaglandin dehydrogenase [NAD(+)] (Homo sapiens, UniProt P15428); experiment: Metabolic stability of the compound assessed as 15-hydroxyprostanoid dehydrogenase (unknown origin)-mediated metabolite formation; assay type: ADME
T1 sequence (P15428 whole entry): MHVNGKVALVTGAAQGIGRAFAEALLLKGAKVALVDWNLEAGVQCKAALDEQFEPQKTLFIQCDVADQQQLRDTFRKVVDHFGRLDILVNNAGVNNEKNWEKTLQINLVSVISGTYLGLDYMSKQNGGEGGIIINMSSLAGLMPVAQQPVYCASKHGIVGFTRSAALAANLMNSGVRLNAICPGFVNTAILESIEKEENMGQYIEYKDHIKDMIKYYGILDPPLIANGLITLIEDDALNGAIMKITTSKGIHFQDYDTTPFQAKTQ

[14] = tested on: Rattus norvegicus; experiment: Antihypertensive activity in spontaneous hypertensive rat model up to 40 mg/kg, po; assay type: functional, organism-based; set-up: dose 40 mg/kg
Outline: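 Spontaneously hypertensive rats dosed po at up to 40 mg/kg; antihypertensive effect assessed.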

[15] = species: Homo sapiens; experiment: Binding affinity to prostanoid receptor in [8-14C]adenine-treated human psoriatic skin slices assessed as increase in c-AMP production at 200 ug/ml after 30 mins by paper chromatographic analysis relative to control; outline: as §2
[16] = species: Homo sapiens; experiment: Binding affinity to prostanoid receptor in [8-14C]adenine-treated human psoriatic skin slices assessed as increase in c-AMP production at 50 ug/ml after 30 mins by paper chromatographic analysis relative to control; outline: as §2
[17] = tested on: Canis familiaris; experiment: Antisecretory activity in dog assessed as reduction of gastric acid release at 12.3 mg/kg, po; assay type: functional, organism-based; set-up: dose 12.3 mg/kg; settings: Canis lupus familiaris, Stomach
Outline: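 Given orally to dogs at 12.3 mg/kg; gastric acid antisecretory effect assessed.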

[18] = tested on: Lymphocyte; experiment: Inhibition of antigen-induced lymphocyte (unknown origin) transformation at 1 ug/mL relative to control; assay type: functional
[19] = species: Homo sapiens; experiment: Binding affinity to prostanoid receptor in [8-14C]adenine-treated human psoriatic skin slices assessed as increase in c-AMP production at 25 ug/ml after 30 mins by paper chromatographic analysis relative to control; outline: as §2
[20] = species: Homo sapiens; experiment: Binding affinity to prostanoid receptor in [8-14C]adenine-treated human psoriatic skin slices assessed as increase in c-AMP production at 100 ug/ml after 30 mins by paper chromatographic analysis relative to control; outline: as §2

Row | fold change (FC) [6] | fold change (FC) [7] | fold change (FC) [8] | fold change (FC) [10] | INH [11] | Structure (SMILES) | also measured
1 | 54 | – | – | – | – | CCCCC[C@H](O)/C=C/[C@H]1[C@H](O)CC(=O)[C@@H]1CCCCCCC(=O)O [ALPROSTADIL] | fold change (FC) [1]: 8; fold change (FC) [2]: 29; fold change (FC) [3]: 10; inhibition at 10 µg/mL [4]: 82%; fold change (FC) [5]: 25
2 | 0.7 | 10 | 2 | – | – | CCCCCC(O)CCCC(CCCCCCC(=O)O)S(=O)(=O)CCO (mixture of isomers) | –
3 | 2 | 23 | 14 | 11 | 1700 ngequiv | CCCCCC(O)CCCC(CCCCCCC(=O)O)C(C)=O (stereo not drawn) | fold change (FC) [9]: 16; fold change (FC) [12]: 16
4 | 1.5 | 14 | 4 | – | – | CCCCCC(O)CCCC(CCCCCCC(=O)O)SCCO (mixture of isomers) | –
5 | 14 | 38 | 27 | 24 | 0.67 µgequiv | CCCCCC(O)CCCC(CCCCCCC(=O)O)S(C)(=O)=O (mixture of isomers) | Stability [13]: Stable; Activity [14]: inactive; fold change (FC) [15]: 2.7; fold change (FC) [16]: 3.4; Activity [17]: inactive; inhibition at 1 µg/mL [18]: 30%; inhibition at 10 µg/mL [4]: 88%; fold change (FC) [5]: 2; fold change (FC) [19]: 2.5; fold change (FC) [20]: 3.5
6 | 2.5 | 24 | 35 | – | 0.77 µgequiv | CCCCCC(O)CCCC(CCCCCCC(=O)O)SC (mixture of isomers) | –
7 | 10 | – | 26 | 25 | 10 ngequiv | CCCCC[C@H](O)CC[C@H]1CCC(=O)[C@@H]1CCCCCCC(=O)O | fold change (FC) [9]: 19
8 | 1 | 27 | 23 | – | 1.11 µgequiv | CS(=O)(=O)C(CCCCCCC(=O)O)CCCC(O)COc1ccc(F)cc1 (stereo not drawn) | –
9 | 4 | 57 | 40 | – | 7.14 µgequiv | CCCCCC(O)CCCC(CCCCCCC(=O)O)[S+](C)[O-] (mixture of isomers) | –
10 | – | 1 | 0.5 | – | – | CCCCCC(O)CCCCCS(=O)(=O)CCCCCCCC(=O)O (racemic) | –
